# Compound activity (PubChem BioAssay)
# The list is not random: actives were taken first. Their share in the collection is about 0.94%.
# GC-A act – GC-A (human) enzyme activation; P16066; HEK293 GC-A cells, cGMP TR-FRET, EC30 ANP; 0% at EC30 ANP, 100% saturating ANP; activation, % at 10 µM; actives 0.14% (n = 370,000); AID 1671463; in the data active means activation above about 40%
# Arr AP2 block – blocks beta-arrestin peptide binding to AP2 adaptin. actives 0.31% (n = 340,000). AID 504490. inhibition, % at 10 µM. FITC-arrestin peptide / GST-AP2 beads, flow cytometry; AP2 beta2 appendage carries R879A mutation;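 active means inhibition above a set limit, near 3 SD of compounds lacking own fluorescence, cut at about 54% in these data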;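 further: plate controls were DMSO wells for no effect and 5 µM unlabelled arrestin peptide for full effect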
#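 Material – GST-tagged AP2 beta2-adaptin appendage (R879A) on 4 µm glutathione beads · Probe or stimulus – fluorescein-tagged arrestin peptide at 50 nM final · Timing – 12 min plus 1 h, RT · Detection – bead flow cytometry, FITC channel · Read-out basis – inhibition as reduced fluorescein signal on beads, percent · Medium – PBS plus Tween 20 (0.05%) and BSA (0.1%)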
# GalR3 antag – blocks the human galanin receptor 3; O60755; HEK293 GalR3-CNG cAMP membrane potential fluorescence; galR3 body fused to GalR1 C-terminus; inhibition, % at 3 µM; actives 0.44% (n = 360,000);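 active means inhibition above the screen-wide average plus 3 SD, cut at about 13% in these data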;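 further: forskolin and galanin both at EC90 stimulate the cells; cAMP rise reported by CNG channel membrane potential dye signal; 0% = forskolin plus galanin with DMSO and 100% = forskolin alone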
# Target sequence (O60755 1-299 limits assumed): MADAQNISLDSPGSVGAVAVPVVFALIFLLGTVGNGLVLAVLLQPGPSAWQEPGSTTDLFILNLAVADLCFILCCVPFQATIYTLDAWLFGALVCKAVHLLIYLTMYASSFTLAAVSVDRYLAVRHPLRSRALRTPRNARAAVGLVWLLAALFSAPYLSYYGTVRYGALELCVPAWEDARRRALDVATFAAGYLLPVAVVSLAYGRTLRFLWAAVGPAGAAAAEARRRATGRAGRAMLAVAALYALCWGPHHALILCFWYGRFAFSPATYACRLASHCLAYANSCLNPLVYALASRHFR
# GC-B act – GC-B (human) receptor activation | actives 0.11% (n = 370,000) | HEK293-GC-B cells, CNP EC30, cGMP TR-FRET; 0% at EC30 CNP, 100% saturating CNP | activation, % at 10 µM | P20594;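 active means activation at 10 µM reaching about 35% in either raw or pattern-adjusted values, limit read from the data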
# GalR3 antag conf – GalR3 (human) antagonism, confirmation | actives 59% (n = 1,600) | shares compounds with GalR3 antag | HEK293 GalR3 CNG cAMP biosensor, membrane potential fluorescence; galR3 fused to GalR1 carboxy tail; challenged with forskolin and galanin at EC90 | inhibition, % at 3 µM;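 active means inhibition above the primary screen's cutoff, the mean inhibition of all screened compounds plus 3 SD, cut at about 13% in these data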;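 further: 0% = forskolin plus galanin and 100% = forskolin alone with DMSO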
# HEK-CNG parental – counter-screen for GalR3 antagonists: nonspecific agonists in parental HEK-CNG cells; shares compounds with GalR3 antag; HEK293-CNG parental cells, cAMP membrane potential fluorescence; normalised: DMSO wells 0%, forskolin wells 100%; activation, % at 3 µM; actives 10% (n = 1,600); in the data active means activation above about 1.3%
# Numbers without * were called inactive; · = no result shown.
SMILES,GC-A act,Arr AP2 block,GalR3 antag,GC-B act,GalR3 antag conf,HEK-CNG parental
COc1ccc(NC(=O)C2Cc3c(-c4ccc5c(c4)OCO5)ccnc3O2)cc1OC (centres undefined),27.6,·,66.4*,35.0,74.3*,-0.2
O=C(OC12CCCN(C1)/C(=C/c1ccc(Cl)cc1)C2)c1ccco1 (centres undefined),-0.8,·,·,0.9,·,·
COc1ccc(CNC(=O)c2cccc3c(-c4cccnc4)coc23)cc1OC,7.8,·,88.7*,15.3,106.0*,-0.5
Cc1ccc(N(C(=O)Nc2ccccc2)C2=NCC(C)S2)cc1 (centres undefined),5.6,7.8,-5.9,-1.3,·,·
Cc1ccc(OCC(=O)Nc2cc(S(=O)(=O)N3CCCCC3)ccc2C)c([N+](=O)[O-])n1,0.2,-6.0,12.8*,4.1,0.4,-0.2
COc1ccc(C=CC(=O)c2c(N)n(C)c(=O)n(C)c2=O)cc1,2.9,·,-7.5,-1.5,·,·
CC(C)C[C@H]1COc2c(Cl)cccc2S(=O)(=O)N1Cc1ccc(F)cc1F,0.2,·,-9.1,5.5,·,·
N#Cc1ccc(CN2CCN(C(=O)CNC(=O)Cc3cccc4ccccc34)CC2)cc1,1.9,-7.7,21.6*,-5.8,9.6,0.1
CN(C)C1(CNC(=O)c2cccc(S(=O)(=O)NCc3ccccc3)c2)CCCCC1,-2.6,4.8,-3.0,-1.9,·,·
FC(F)(F)c1cc(C(F)(F)F)c2ccc(Oc3ccccc3)nc2n1,-1.8,4.7,-1.9,-3.5,·,·
O=C(c1cccs1)N1CCOCC1,-1.5,2.8,12.9*,1.1,7.2,0.2
O=[N+]([O-])c1ccc(OC[C@@H](O)CN2CCC(C(O)(c3ccccc3)c3ccccc3)CC2)c(Cl)c1,-13.8,·,·,-10.0,·,·
O=C(Nc1ccccc1Cc1ccccc1)c1ccccc1NS(=O)(=O)c1ccc(Cl)s1,3.5,25.4,96.2*,6.6,103.5*,-0.5
COc1ccc2cc(C(=O)CS(=O)(=O)c3ccc(Cl)cc3)c(=O)oc2c1,-0.2,·,-5.8,0.4,·,·
COC(=O)C(C)Sc1nc2c(c(=O)[nH]c(=O)n2C)n1CCC(C)C (centres undefined),22.2,-11.7,55.2*,16.1,12.9*,0.6
CCc1ccc(CN2CCN(C(=O)c3cccc(OC)c3OC)CC2)cc1,4.5,2.3,98.4*,-6.0,100.5*,-0.4
COc1cccc2[nH]c3c(N4CCCC(C)C4)ncnc3c12 (centres undefined),8.8,6.0,83.6*,-12.2,94.4*,0.8
O=C(Cc1ccc(Nc2nc3ccc(Br)cc3[nH]2)cc1)NCCc1cccs1,-6.3,14.6,15.3*,-7.4,27.0*,-0.9
O=C1NC(Cc2ccccc2)c2nc3ccc(Cl)cc3c(=O)n2-c2cc3ccccc3cc21 (centres undefined),-0.8,·,-5.0,10.0,·,·
CC(C)(C)N1C(=O)[C@H]2[C@@H](c3ccc(Br)cc3)N3C(=O)N(c4ccccc4)C(=O)[C@@]3(Cc3ccccc3)[C@H]2C1=O,-1.3,2.0,·,-8.3,1.9,-0.5
Cc1ccc(NC(=O)CN(C)C(=O)CCCN2C(=O)c3ccccc3C2=O)cc1,-0.4,2.8,14.3*,14.2,9.9,0.0
CCN(CC(=O)Nc1c(F)cccc1F)C(=O)CCN1C(=O)c2cccc([N+](=O)[O-])c2C1=O,-1.7,5.8,-6.1,1.1,·,·
Cc1[nH]c2ccccc2c1CC(=O)Nc1ccc(Nc2cccnc2)c(-c2ccc(-c3ccccc3)cc2F)c1,-4.4,·,-6.9,0.0,·,·
Cc1ccccc1NC(=O)N1CCCC1C(=O)NCc1cccs1 (centres undefined),-0.6,-8.2,·,-7.2,1.4,-1.5
COCCCNC(=O)c1cc2cc(Br)ccc2oc1=O,3.5,-5.7,33.6*,-4.2,0.4,0.2
SMILES,GC-A act,Arr AP2 block,GalR3 antag,GC-B act,GalR3 antag conf,HEK-CNG parental
Cc1sc2ncnc(NC3CCN(Cc4ccccc4)CC3)c2c1C,7.2,-3.3,83.0*,9.6,102.4*,1.2*
COc1ccc(NC(=O)C2Cc3c(-c4ccc(NC(C)=O)cc4)ccnc3O2)cc1OC (centres undefined),0.7,·,-2.4,-1.2,·,·
O=C(COc1cc(Cl)c(Cl)cc1Cl)Nc1ccncc1,13.9,6.0,13.0*,-4.0,8.7,-0.4
COc1ccc(OC)c(S(=O)(=O)N2CCCCC2C(=O)N2CCN(c3ccccn3)CC2)c1 (centres undefined),-0.7,13.5,14.2*,0.4,4.2,0.1
CCOC(=O)C1=C(C(=O)OCC)C2N(Cc3ccc(C(F)(F)F)cc3)c3ccccc3[C@@]23C[C@@H](C(=O)OC)N(S(=O)(=O)c2ccccc2C)C3=N1 (some centres undefined),3.9,·,6.0,10.4,·,·
O=C(O)[C@@H]1C[C@@H](O)CN1,0.4,·,·,1.6,·,·
CCOC(=O)C1CCCN(C(=O)c2ccccc2[N+](=O)[O-])C1 (centres undefined),1.9,-6.3,54.7*,-0.1,2.5,-0.2
O=C(Nc1ccc(OCC(F)(F)C(F)F)c(C(F)(F)F)c1)c1ccccc1O,15.3,-1.5,19.1*,2.7,16.4*,-0.6
COc1ccc(/C=C(/NC(=O)c2ccccc2)C(=O)NC2CCS(=O)(=O)C2)cc1 (centres undefined),-0.5,0.6,·,-2.2,1.4,0.1
COC(=O)c1c(-c2ccc(OC)cc2)sc2ccc(N3CCOCC3)cc12,-0.4,-6.3,6.0,-2.2,·,·
O=C(CSc1nnc(-c2ccco2)n1-c1ccc(Cl)cc1)Nc1cccc2ccccc12,-7.3,·,·,-7.4,·,·
CC(COc1ccc(C#N)cc1F)CN1CCC(C(O)(c2ccccc2)c2ccccc2)CC1 (centres undefined),-24.2,·,·,-18.0,·,·
CCOC(=O)c1ccc(NC(=O)Nc2nncs2)cc1,8.8,·,14.0*,3.7,19.6*,1.4*
CCOC(=O)C1CSCCS(=O)(=O)N1Cc1ccc(Br)cc1 (centres undefined),-3.5,·,-2.6,-2.2,·,·
CCCc1ccc(C(=O)NC(=O)c2ccccc2O)cc1,4.7,-9.9,13.3*,2.5,48.6*,-0.7
CC(C)CC(=O)N1CCC(C(=O)NCC2COc3ccccc3O2)CC1 (centres undefined),4.7,·,·,1.1,·,·
CC(C)(C)c1ccc(C(=O)Nc2ccc(Oc3cccnc3)nc2)cc1,0.8,42.7,110.7*,-1.0,114.5*,-0.3
